For test [1], the system named is MGC-803. In words: Induction of apoptosis in human MGC-803 cells assessed as increase in CDK4 protein expression upto 2.5 uM incubated for 24 hrs by Western blot analysis. Type of test: functional, cell-based. The note with it: dose microM <=2.5, time 24.0 hrs. The method in brief: (§1)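 MGC-803 cells (2×10^6) cultured overnight, then exposed 24 h to 0.5, 1.0 or 2.5 μM, or 5.0 μM for the reference agent. Lysates were resolved by SDS-PAGE, transferred to PVDF and probed with primary antibodies. Detection used AP-linked anti-rabbit IgG and ECL. β-actin served as loading control.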
(In western blotting, separated proteins are transferred to a membrane and probed.)

The test system of test [2] is MGC-803. In words: Antitumor activity against human MGC-803cells xenografted in BALB/C nude mouse assessed as reduction in tumor volume at 20 mg/kg, ip administered every 2 days and measured 3 times per week. Format: functional, organism-based. The conditions noted are these: time 2.0 day. The method in brief: (§2)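 Male BALB/c nude mice, 6 weeks old, given 5×10^6 MGC-803 cells s.c. in the flank. When tumors reached about 80 mm3, mice were randomized (n = 6/group) and dosed i.p. every 2 days. Vehicle was 5% DMSO in saline. Drug solutions were 1.0 or 2.0 mg/mL (DMSO/saline). Tumor length and width plus body weight were measured three times weekly; volume = lw²/2. Mean ± SD.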
Background: In xenograft studies the graft and the host belong to different species.

Another test relates to L02. In words: Cytotoxicity against human HL-7702 cells expressing wild type p53 assessed as reduction in cell viability preincubated for 48 hrs and measured after 4 hrs by MTT assay. Type of test: functional, cell-based. On the technique in general: Tetrazolium dyes change colour on reduction, which living cells bring about.
Test [3] can be described thus: Induction of mitochondria membrane potential loss in human MGC-803 cells assessed as increase in green fluorescence at 1 uM incubated 24 hrs by JC-1 probe based flow cytometry analysis (reference value: 4.67%). Format: functional.
The test system of test [4] is MGC-803. In words: Induction of apoptosis in human MGC-803 cells assessed as viable cells at 1 uM measured after 24 hrs by Annexin-V/propidium iodide staining-based flow cytometric analysis (Rvb =92.2 %). The conditions noted are these: MGC-803, 24 h.
The subject of test [5] is MGC-803. In words: Induction of apoptosis in human MGC-803 cells assessed as increase in Bak expression at 0.5 to 2.5 uM measured after 24 hrs by Western blot analysis. The conditions noted are these: dose 0.5-2.5 µM.
The subject of test [6] is MGC-803. In words: Induction of apoptosis in human MGC-803 cells assessed as early apoptotic cells at 0.5 uM measured after 24 hrs by Annexin-V/propidium iodide staining-based flow cytometric analysis (Rvb =0.84%).
For test [7], the system named is MGC-803. In words: Induction of apoptosis in human MGC-803 cells assessed as increase in MDM2 protein expression upto 2.5 uM incubated for 24 hrs by Western blot analysis. Type of test: functional, cell-based. The note with it: dose microM <=2.5, time 24.0 hrs. In outline:
as §1

For test [8], the system named is MGC-803. In words: Induction of apoptosis in human MGC-803 cells assessed as late apoptotic cells at 1 uM measured after 24 hrs by Annexin-V/propidium iodide staining-based flow cytometric analysis (Rvb =0.93%).
For test [9], the system named is MGC-803. In words: Cell cycle arrest in human MGC-803 cells assessed as accumulation at S phase at 0.25 uM after 48 hrs by propidium iodide staining-based flow cytometric analysis (reference value: 45.1 %). Format: functional.
Test [10] concerns MGC-803. In words: Cell cycle arrest in human MGC-803 cells assessed as accumulation at G1 phase at 0.125 uM after 48 hrs by propidium iodide staining-based flow cytometric analysis (reference value: 46.96 %). Format: functional.
The subject of a further test is DU-145. In words: Cytotoxicity against human DU145 cells expressing mutant type p53 assessed as reduction in cell viability preincubated for 48 hrs and measured after 4 hrs by MTT assay. Type of test: functional, cell-based. The method in brief:
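MTT assay. Cells grown in DMEM (T24, MGC-803, A549, HL-7702), RPMI-1640 (DU145) or DMEM-F12 (PC-3), each with 10% FBS. Exposed to 1.25–20 µM in medium with 1% DMSO for 48 h, then MTT for 4 h. Formazan dissolved in DMSO and read at 570 nm. Five wells per concentration; means ± SD of independent repeats.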

For test [11], the system named is MGC-803. In words: Induction of apoptosis in human MGC-803 cells assessed as necrotic cells at 1 uM measured after 24 hrs by Annexin-V/propidium iodide staining-based flow cytometric analysis (Rvb =6.05%).
The nature of test [12]: Induction of mitochondria membrane potential loss in human MGC-803 cells assessed as increase in green fluorescence at 0.5 uM incubated 24 hrs by JC-1 probe based flow cytometry analysis (reference value: 4.67%). Format: functional.
For test [13], the system named is MGC-803. In words: Induction of apoptosis in human MGC-803 cells assessed as early apoptotic cells at 1 uM measured after 24 hrs by Annexin-V/propidium iodide staining-based flow cytometric analysis (Rvb =0.84%).
The test system of test [14] is MGC-803. In words: Induction of apoptosis in human MGC-803 cells assessed as activation of caspase 3 at 2.5 uM incubated for 24 hrs by flow cytometric analysis (reference value: 1.47%). Type of test: functional.
In test [15] the test system is MGC-803. In words: Antitumor activity against human MGC-803cells xenografted in BALB/C nude mouse assessed as tumor growth inhibition at 20 mg/kg, ip administered every 2 days and measured 3 times per week for 16 days. Type of test: functional. The conditions noted are these: MGC-803, ip, 384 h, time 16 day, read-out: TGI. The method in brief: as §2
Test [16] relates to MGC-803. In words: Cytotoxicity against human MGC-803 cells expressing mutant type p53 assessed as reduction in cell viability preincubated for 48 hrs and measured after 4 hrs by MTT assay. Format: functional, cell-based.
Test [17] can be described thus: Induction of mitochondria membrane potential loss in human MGC-803 cells assessed as increase in green fluorescence at 2.5 uM incubated 24 hrs by JC-1 probe based flow cytometry analysis (reference value: 4.67%). Format: functional.
The test system of test [18] is MGC-803. In words: Cell cycle arrest in human MGC-803 cells assessed as accumulation at G1 phase at 0.25 uM after 48 hrs by propidium iodide staining-based flow cytometric analysis (reference value: 46.96 %). Type of test: functional.
Test [19] relates to MGC-803. In words: Induction of apoptosis in human MGC-803 cells assessed as increase in Bax expression at 0.5 to 2.5 uM measured after 24 hrs by Western blot analysis. The conditions noted are these: dose 0.5-2.5 µM. Format: functional, cell-based. The method in brief:
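MGC-803 cells (2×10^6) plated overnight, then treated for 24 h at 0.5, 1.0 or 2.5 µM (test agent) or 5.0 µM (comparator). Whole-cell lysates separated by SDS-PAGE, transferred to PVDF and probed with primary antibodies. AP-linked anti-rabbit IgG, ECL detection, β-actin loading control. Representative of three experiments.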

For test [20], the system named is MGC-803. In words: Antitumor activity against human MGC-803 cells xenografted in BALB/C nude mouse assessed as tumor growth inhibition at 10 mg/kg, ip administered every 2 days and measured 3 times per week. Format: functional, organism-based. The note with it: time 2.0 day. In outline: as §2
Test [21] has as its system MGC-803. In words: Cell cycle arrest in human MGC-803 cells assessed as accumulation at S phase at 0.5 uM after 48 hrs by propidium iodide staining-based flow cytometric analysis (reference value: 45.1 %). Format: functional.
For a further test, the system named is A549. In words: Cytotoxicity against human A549 cells expressing wild type p53 assessed as reduction in cell viability preincubated for 48 hrs and measured after 4 hrs by MTT assay. Type of test: functional, cell-based.

Calls of active or inactive are those of the source. The calls are words filed in the database; no cut-off is given here.

In general, IC50 refers to the point on the concentration scale where inhibition reaches its midpoint. As a reminder, the viability is a per cent measure of how many cells are alive, often set against a control. For the compound `NCCCCNc1nc(/C=C/c2ccc([N+](=O)[O-])cc2)nc2ccccc12`, the result in the test on MGC-803 [1], in the test with MGC-803 [2], in the test on MGC-803 [7], in the test on MGC-803 [19] and in the test with MGC-803 [20] was Active. In addition, the IC50 in the test with L02 came out at 7.46 µM; with DU-145 it was 4.15 µM; in the test on MGC-803 [16], 1.73 µM; in the test on A549 it was 5.48 µM. Besides, the Activity in [3] stood at 13.9%; in the test with MGC-803 [6] it was 14%; in the test on MGC-803 [8], 16%; in the test on MGC-803 [9] it was 36.91%; in the test with MGC-803 [10], 35.39%; in the test with MGC-803 [11] it was 2.21%. Moreover, the Activity in test [12] amounted to 8.91%; in the test with MGC-803 [13], 27.5%; in the test with MGC-803 [14], 22.98%; in test [17], 22.6%; with MGC-803 [18], 7.66%; in the test on MGC-803 [21], 25.89%. Also, in the test on MGC-803 [4], the viability at 1 µM turned out to be 55.3%. Moreover, the outcome in the test on MGC-803 [5] was inactive. Also, the inhibition in vivo at 20 mg/kg in the test with MGC-803 [15] came out at 61.8%.

Values taken from ChEMBL document CHEMBL4680124, “2-Styryl-4-aminoquinazoline derivatives as potent DNA-cleavage, p53-activation and in vivo effective anticancer agents” (Eur J Med Chem, 2020).
